Measurements from ChEMBL document CHEMBL4257519, “Generation of a long-acting fusion inhibitor against HIV-1” (Medchemcomm, 2018).
Where a SMILES comes first, the peptide text is derived from it. Bridges are numbered along the chain shown (N, C = ends). [ ]: non-standard residue; d: D form. S5 = C=CCCC[C@](C)(N)C(=O)O

Assays:
[1] = tested on: Human immunodeficiency virus 1; test: Antiviral activity against HIV1 subtype B' CNE6 pseudovirus assessed as inhibition of viral infection in Ghost (3)X4/R5 cells after 48 hrs by Bright-Glo luciferase reporter gene assay; assay type: functional, organism-based; conditions: Human immunodeficiency virus 1, subtype B' CNE6, 48 h
How it was run: (§1)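 Single-round env-pseudotyped luciferase reporter viruses were made in HEK293T cells with the pNL4-3.Luc.R-E backbone. Ghost(3)X4/R5 target cells (CD4, CXCR4, CCR5) were grown in DMEM with 10% heat-inactivated FBS at 37 °C, 5% CO2. Peptides in 3-fold dilutions were preincubated with 100 TCID50 of virus for 1 h at room temperature. The mixture was added at 10^4 cells/well for 48 h at 37 °C. IC50 came from a variable-slope dose-response fit of luciferase reduction versus controls.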

[2] = tested on: Human immunodeficiency virus 1; test: Antiviral activity against HIV1 subtype B' CNE11 pseudovirus assessed as inhibition of viral infection in Ghost (3)X4/R5 cells after 48 hrs by Bright-Glo luciferase reporter gene assay; assay type: functional, organism-based; conditions: Human immunodeficiency virus 1, subtype B' CNE11, 48 h; how it was run: as §1
[3] = tested on: Human immunodeficiency virus 1; test: Antiviral activity against HIV1 subtype BC CNE15 pseudovirus assessed as inhibition of viral infection in Ghost (3)X4/R5 cells after 48 hrs by Bright-Glo luciferase reporter gene assay; assay type: functional, organism-based; conditions: Human immunodeficiency virus 1, subtype BC CNE15, 48 h; how it was run: as §1
[4] = tested on: Human immunodeficiency virus 1; test: Antiviral activity against HIV1 subtype BC CNE30 pseudovirus assessed as inhibition of viral infection in Ghost (3)X4/R5 cells after 48 hrs by Bright-Glo luciferase reporter gene assay; assay type: functional, organism-based; conditions: Human immunodeficiency virus 1, subtype BC CNE30, 48 h; how it was run: as §1
[5] = tested on: Human immunodeficiency virus 1; test: Antiviral activity against HIV1 subtype CRF01_AE CNE5 pseudovirus assessed as inhibition of viral infection in Ghost (3)X4/R5 cells after 48 hrs by Bright-Glo luciferase reporter gene assay; assay type: functional, organism-based, HIV-1 CRF01_AE; conditions: Human immunodeficiency virus 1, CNE5, 48 h; how it was run: as §1
[6] = tested on: Human immunodeficiency virus 1; test: Antiviral activity against HIV1 subtype CRF01_AE CNE55 pseudovirus assessed as inhibition of viral infection in Ghost (3)X4/R5 cells after 48 hrs by Bright-Glo luciferase reporter gene assay; assay type: functional, organism-based, HIV-1 CRF01_AE; conditions: Human immunodeficiency virus 1, CNE55, 48 h; how it was run: as §1
[7] = tested on: Human immunodeficiency virus 1; test: Antiviral activity against HIV-1 subtype B SF162 pseudovirus assessed as inhibition of viral infection in Ghost (3)X4/R5 cells after 48 hrs by Bright-Glo luciferase reporter gene assay; assay type: functional, organism-based; conditions: Human immunodeficiency virus 1, SF162 ISOLATE; how it was run: as §1
[8] = tested on: Human immunodeficiency virus 1; test: Antiviral activity against HIV-1 subtype B JRFL pseudovirus assessed as inhibition of viral infection in Ghost (3)X4/R5 cells after 48 hrs by Bright-Glo luciferase reporter gene assay; assay type: functional, organism-based, HIV-1 group M; conditions: Human immunodeficiency virus 1, JRFL; how it was run: as §1
[9] = tested on: Human immunodeficiency virus 1; test: Antiviral activity against HIV-1 subtype B HXB2 pseudovirus assessed as inhibition of viral infection in Ghost (3)X4/R5 cells after 48 hrs by Bright-Glo luciferase reporter gene assay; assay type: functional, organism-based; conditions: Human immunodeficiency virus 1, M:B_HXB2R; how it was run: as §1
[10] = tested on: chymotrypsin; test: Drug metabolism assessed as chymotrypsin (unknown origin)-mediated compound degradation by measuring compound half life at 25 uM by HPLC analysis; assay type: ADME, Homo sapiens
How it was run: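 Peptide stock was 1 mM in DMSO, diluted into 50 mM PBS pH 7.4 containing chymotrypsin (0.5 ng/μL) and 50 mM CaCl2. Digestion ran at 30 °C. Remaining peptide was monitored by reversed-phase HPLC on a C4 column at 1.0 mL/min, acetonitrile/water with 0.1% TFA.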

[11] = tested on: Human immunodeficiency virus 1; test: Resistance index, ratio of IC50 for inhibition of gp41 D36G mutant-mediated T20-resistant HIV1 NL4-3 viral infection in Ghost (3)X4/R5 cells to IC50 for inhibition of gp41-mediated HIV1 NL4-3 infection in Ghost (3)X4/R5 cells; assay type: cell-based
[12] = tested on: Human immunodeficiency virus 1; test: Resistance index, ratio of IC50 for inhibition of gp41 I37T mutant-mediated T20-resistant HIV1 NL4-3 viral infection in Ghost (3)X4/R5 cells to IC50 for inhibition of gp41-mediated HIV1 NL4-3 infection in Ghost (3)X4/R5 cells; assay type: cell-based
[13] = tested on: Human immunodeficiency virus 1; test: Resistance index, ratio of IC50 for inhibition of gp41 V38M mutant-mediated T20-resistant HIV1 NL4-3 viral infection in Ghost (3)X4/R5 cells to IC50 for inhibition of gp41-mediated HIV1 NL4-3 infection in Ghost (3)X4/R5 cells; assay type: cell-based
[14] = tested on: Human immunodeficiency virus 1; test: Resistance index, ratio of IC50 for inhibition of gp41 Q40H mutant-mediated T20-resistant HIV1 NL4-3 viral infection in Ghost (3)X4/R5 cells to IC50 for inhibition of gp41-mediated HIV1 NL4-3 infection in Ghost (3)X4/R5 cells; assay type: cell-based
[15] = tested on: Human immunodeficiency virus 1; test: Resistance index, ratio of IC50 for inhibition of gp41 N43K mutant-mediated T20-resistant HIV1 NL4-3 viral infection in Ghost (3)X4/R5 cells to IC50 for inhibition of gp41-mediated HIV1 NL4-3 infection in Ghost (3)X4/R5 cells; assay type: cell-based
[16] = tested on: Human immunodeficiency virus 1; test: Resistance index, ratio of IC50 for inhibition of gp41 I37T/N43K double mutant-mediated T20-resistant HIV1 NL4-3 viral infection in Ghost (3)X4/R5 cells to IC50 for inhibition of gp41-mediated HIV1 NL4-3 infection in Ghost (3)X4/R5 cells; assay type: cell-based
[17] = tested on: Human immunodeficiency virus 1; test: Resistance index, ratio of IC50 for inhibition of gp41 G36S/V38M double mutant-mediated T20-resistant HIV1 NL4-3 viral infection in Ghost (3)X4/R5 cells to IC50 for inhibition of gp41-mediated HIV1 NL4-3 infection in Ghost (3)X4/R5 cells; assay type: cell-based
[18] = tested on: Human immunodeficiency virus 1; test: Resistance index, ratio of IC50 for inhibition of gp41 V38A/N42T double mutant-mediated T20-resistant HIV1 NL4-3 viral infection in Ghost (3)X4/R5 cells to IC50 for inhibition of gp41-mediated HIV1 NL4-3 infection in Ghost (3)X4/R5 cells; assay type: cell-based
[19] = tested on: Human immunodeficiency virus 1; test: Resistance index, ratio of IC50 for inhibition of gp41 V38A mutant-mediated T20-resistant HIV1 NL4-3 viral infection in Ghost (3)X4/R5 cells to IC50 for inhibition of gp41-mediated HIV1 NL4-3 infection in Ghost (3)X4/R5 cells; assay type: cell-based

CC[C@H](C)[C@H](NC(=O)[C@H](CC(C)C)NC(=O)[C@H](CCC(=O)O)NC(=O)[C@H](CCC(=O)O)NC(=O)[C@@H](NC(=O)[C@H](CCCCN)NC(=O)[C@H](CCCCN)NC(=O)[C@@H](NC(=O)[C@H](Cc1ccc(O)cc1)NC(=O)[C@]1(C)CCC/C=C\CCC[C@](C)(NC(=O)[C@H](CC(=O)O)NC(=O)[C@H](Cc2c[nH]c3ccccc23)NC(=O)[C@H](CCC(=O)O)NC(=O)[C@H](CCC(=O)O)NC(=O)[C@H](Cc2c[nH]c3ccccc23)NC(=O)[C@@H](NC(=O)[C@H](CCSC)NC(C)=O)[C@@H](C)O)C(=O)N[C@@H](CCCCN)C(=O)N[C@@H]([C@@H](C)CC)C(=O)N[C@@H](CCC(=O)O)C(=O)N1)[C@@H](C)O)[C@@H](C)CC)C(=O)N[C@@H](CCCCN)C(=O)N[C@@H](CCCCN)C(=O)N[C@@H](CO)C(N)=O (Ac-MTWEEWD[S5]KIE[S5]YTKKIEELIKKS-NH2; staple (Z) 8-12)
IC50 [1]: 12.5 nM | IC50 [2]: 7.2 nM | IC50 [3]: 3.3 nM | IC50 [4]: 16.2 nM | IC50 [5]: 6.8 nM | IC50 [6]: 20.3 nM | IC50 [7]: 3.3 nM | IC50 [8]: 8.6 nM | IC50 [9]: 0.4 nM | half-life at 25 µM [10]: 705 min

Ac-MTWEEWDKKIEEYTKKIEELIKKS-NH2
IC50 [1]: 10.3 nM | IC50 [2]: 5.9 nM | IC50 [3]: 7.5 nM | IC50 [4]: 22.3 nM | IC50 [5]: 35 nM | IC50 [6]: 12.9 nM | IC50 [7]: 2.9 nM | IC50 [8]: 7.3 nM | IC50 [9]: 2.4 nM | Ratio IC50 [11]: 2.3 | Ratio IC50 [12]: 2.6 | Ratio IC50 [13]: 2.3 | Ratio IC50 [14]: 1.1 | Ratio IC50 [15]: 19 | Ratio IC50 [16]: 13 | Ratio IC50 [17]: 3.4 | Ratio IC50 [18]: 1.2 | half-life at 25 µM [10]: 125 min | Ratio IC50 [19]: 1.5

CC[C@H](C)[C@H](NC(=O)[C@H](CC(C)C)NC(=O)[C@]1(C)CCC/C=C\CCC[C@](C)(NC(=O)[C@@H](NC(=O)[C@H](Cc2ccc(O)cc2)NC(=O)[C@]2(C)CCC/C=C\CCC[C@](C)(NC(=O)[C@H](CC(=O)O)NC(=O)[C@H](Cc3c[nH]c4ccccc34)NC(=O)[C@H](CCC(=O)O)NC(=O)[C@H](CCC(=O)O)NC(=O)[C@H](Cc3c[nH]c4ccccc34)NC(=O)[C@@H](NC(=O)[C@H](CCSC)NC(C)=O)[C@@H](C)O)C(=O)N[C@@H](CCCCN)C(=O)N[C@@H]([C@@H](C)CC)C(=O)N[C@@H](CCC(=O)O)C(=O)N2)[C@@H](C)O)C(=O)N[C@@H](CCCCN)C(=O)N[C@@H]([C@@H](C)CC)C(=O)N[C@@H](CCC(=O)O)C(=O)N1)C(=O)N[C@@H](CCCCN)C(=O)N[C@@H](CCCCN)C(=O)N[C@@H](CO)C(N)=O (Ac-MTWEEWD[S5]KIE[S5]YT[S5]KIE[S5]LIKKS-NH2; staple (Z) 8-12, 15-19)
IC50 [1]: 1.2 nM | IC50 [2]: 2.6 nM | IC50 [3]: 1.8 nM | IC50 [4]: 7.7 nM | IC50 [5]: 3.6 nM | IC50 [6]: 5.3 nM | IC50 [7]: 1 nM | IC50 [8]: 0.6 nM | IC50 [9]: 0.05 nM | Ratio IC50 [11]: 1.4 | Ratio IC50 [12]: 1.6 | Ratio IC50 [13]: 1 | Ratio IC50 [14]: 1.1 | Ratio IC50 [15]: 3.3 | Ratio IC50 [16]: 2.2 | Ratio IC50 [17]: 2.1 | Ratio IC50 [18]: 0.5 | half-life at 25 µM [10]: 3660 min | Ratio IC50 [19]: 0.8

CC[C@H](C)[C@H](NC(=O)[C@H](CCCCN)NC(=O)[C@H](CCCCN)NC(=O)[C@H](CC(=O)O)NC(=O)[C@H](Cc1c[nH]c2ccccc12)NC(=O)[C@H](CCC(=O)O)NC(=O)[C@H](CCC(=O)O)NC(=O)[C@H](Cc1c[nH]c2ccccc12)NC(=O)[C@@H](NC(=O)[C@H](CCSC)NC(C)=O)[C@@H](C)O)C(=O)N[C@@H](CCC(=O)O)C(=O)N[C@@H](CCC(=O)O)C(=O)N[C@@H](Cc1ccc(O)cc1)C(=O)N[C@H](C(=O)N[C@@]1(C)CCC/C=C\CCC[C@@](C)(C(=O)N[C@@H](CC(C)C)C(=O)N[C@H](C(=O)N[C@@H](CCCCN)C(=O)N[C@@H](CCCCN)C(=O)N[C@@H](CO)C(N)=O)[C@@H](C)CC)NC(=O)[C@H](CCC(=O)O)NC(=O)[C@H]([C@@H](C)CC)NC(=O)[C@H](CCCCN)NC1=O)[C@@H](C)O (Ac-MTWEEWDKKIEEYT[S5]KIE[S5]LIKKS-NH2; staple (Z) 15-19)
IC50 [1]: 10.4 nM | IC50 [2]: 8.8 nM | IC50 [3]: 14 nM | IC50 [4]: 71.7 nM | IC50 [5]: 27.7 nM | IC50 [6]: 82.3 nM | IC50 [7]: 14.4 nM | IC50 [8]: 8.7 nM | IC50 [9]: 0.5 nM | half-life at 25 µM [10]: 495 min
